This is an account of results in ChEMBL document CHEMBL4261490, “Exploring the links between peptoid antibacterial activity and toxicity” (Medchemcomm, 2017).

In brackets after ≈: the same amount, converted by molar mass. Square brackets hold non-standard residues; d marks the D form. Peptide text beside a SMILES is read from it. Gly(N-2-aminoethyl) = NCCNCC(=O)O; Nspe = C[C@H](NCC(=O)O)c1ccccc1; Nphe = O=C(O)CNCc1ccccc1; Nlys = NCCCCNCC(=O)O

For one data set, the system named is Escherichia coli. The data set can be described thus: Antibacterial activity against Escherichia coli K-12 W3110 ATCC 27325 incubated for 16 hrs under shaking condition. The format is functional. Particulars: K-12 substr. W3110 ATCC 27325, 16 h. The gist of the method: (§1)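 Broth microdilution (Andrews method) in Iso-sensitest broth. Overnight cultures are adjusted to A650 0.07 (0.5 McFarland) and diluted ten-fold. Compounds come from 5 mM DMSO stocks, 2-fold serially diluted, final 2–100 μM in a 1:1 inoculum:compound mix. Incubation is 37 °C for 16 h with shaking. MIC is the lowest concentration giving complete growth inhibition, read by absorbance; triplicate.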

Data set [1] is described as follows: Cytotoxicity against human HaCaT cells assessed as reduction in cell viability pretreated for 1 hr followed by DMEM addition measured after 24 hrs by alamar blue assay. The format is cell-based. Conditions: read-out: ED50. Put shortly:
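HaCaT keratinocytes are grown in DMEM high glucose with 10% FBS and 1% P/S and seeded at 2x10^4 cells/well 24 h before treatment. Compound dilution series run 2–100 µM (5 mM DMSO stocks) in 50 µL for 1 h, then medium is added for 24 h at 37 °C, 5% CO2. alamarBlue is read after 1 h (Ex 540/Em 620). Triplicate, ≥2 occasions; ED50 from dose-response; amphotericin B positive control.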

Data set [2] is described as follows: Cytotoxicity against human HepG2 cells assessed as reduction in cell viability pretreated for 1 hr followed by DMEM addition measured after 24 hrs by alamar blue assay. The format is cell-based. Conditions: read-out: ED50. Put shortly: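 HepG2 cells are kept in DMEM high glucose with 10% heat-inactivated FBS and 1% P/S at 37 °C, 5% CO2, and seeded at 2x10^4 cells/well one day ahead. They are exposed to compounds (100 to 3 µM, from 5 mM DMSO stocks) in 50 µL for 1 h. Medium is then added and cells incubated 24 h. alamarBlue is read after 2 h (Ex 560/Em 600). Triplicate on ≥2 occasions; ED50 from dose-response; DMSO negative control.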
(Alamar Blue is a resazurin reagent that responds to reducing activity.)

Another data set relates to Pseudomonas aeruginosa. The data set can be described thus: Antibacterial activity against Pseudomonas aeruginosa PAO1 ATCC 15692 incubated for 16 hrs under shaking condition. The format is functional. Conditions: PAO1 ATCC 15692, 16 h. The gist of the method: as §1
The subject of another data set is Staphylococcus aureus. Kind of data set: Antibacterial activity against Staphylococcus aureus 3R7089 strain Oxford/ATCC 9144 incubated for 16 hrs under shaking condition. The format is functional. Particulars: 3R7089 strain Oxford/ATCC 9144, 16 h. The gist of the method:
as §1

The subject of data set [3] is Staphylococcus epidermidis. Kind of data set: Antibacterial activity against Staphylococcus epidermidis clinical isolate incubated for 16 hrs under shaking condition. The format is functional. Put shortly: as §1
Data set [4] in a line: Selectivity index, ratio of ED50 for human HaCaT cells to MIC for Escherichia coli K-12 W3110 ATCC 27325. The format is toxicity. Conditions: read-out: Selectivity Index.
A short description of data set [5]: Selectivity index, ratio of ED50 for human HaCaT cells to MIC for Pseudomonas aeruginosa PAO1 ATCC 15692. The format is toxicity. Conditions: read-out: Selectivity Index.
Data set [6] can be described thus: Selectivity index, ratio of ED50 for human HaCaT cells to MIC for Staphylococcus aureus 3R7089 strain Oxford/ATCC 9144. The format is toxicity. Particulars: read-out: Selectivity Index.
Data set [7] can be described thus: Selectivity index, ratio of ED50 for human HaCaT cells to MIC for Staphylococcus epidermidis clinical isolate. Particulars: read-out: Selectivity Index. The format is toxicity.
Data set [8] can be described thus: Selectivity index, ratio of ED50 for human HepG2 cells to MIC for Escherichia coli K-12 W3110 ATCC 27325. The format is toxicity. Conditions: read-out: Selectivity Index.
A short description of data set [9]: Selectivity index, ratio of ED50 for human HepG2 cells to MIC for Pseudomonas aeruginosa PAO1 ATCC 15692. Conditions: read-out: Selectivity Index. The format is toxicity.
Data set [10] can be described thus: Selectivity index, ratio of ED50 for human HepG2 cells to MIC for Staphylococcus aureus 3R7089 strain Oxford/ATCC 9144. The format is toxicity. Conditions: read-out: Selectivity Index.
Data set [11] can be described thus: Selectivity index, ratio of ED50 for human HepG2 cells to MIC for Staphylococcus epidermidis clinical isolate. The format is toxicity. Particulars: read-out: Selectivity Index.

The MIC is the lowest concentration that inhibits growth of the organism. A higher MIC goes with a need for much substance. Regarding `N=C(N)NCCCCNCC(=O)N(CC(=O)N(CC(=O)N(CCCCNC(=N)N)CC(=O)N(CC(=O)N(CC(=O)N(CCCCNC(=N)N)CC(=O)N(CC(=O)N(CC(=O)N(CCCCNC(=N)N)CC(=O)N(CC(=O)N(CC(N)=O)Cc1cccc(F)c1)Cc1cccc(F)c1)Cc1cccc(F)c1)Cc1cccc(F)c1)Cc1cccc(F)c1)Cc1cccc(F)c1)Cc1cccc(F)c1)Cc1cccc(F)c1`, the MIC was found to be 13 µM (≈ 26.3 µg/mL) in the data set on Escherichia coli, 13 µM (≈ 26.3 µg/mL) against Pseudomonas aeruginosa, 2 µM (≈ 4.04 µg/mL) in the data set on Staphylococcus aureus and 2 µM (≈ 4.04 µg/mL) in [3]. Besides, the CC50 at 24 h in data set [1] is 28 µM; in [2] it was 21 µM. Also, the selectivity ratio in [4] was 2; in data set [5], 2; in data set [6], 14; in data set [7], 14; in data set [8], 2; in [9] it was 2. The selectivity ratio in data set [10] and in data set [11] was 11 in each case.

In the case of `C[C@@H](c1ccccc1)N(CC(N)=O)C(=O)CN(C(=O)CN(CCN)C(=O)CN(C(=O)CN(C(=O)CNCCN)[C@@H](C)c1ccccc1)[C@@H](C)c1ccccc1)[C@@H](C)c1ccccc1`, the minimal inhibitory concentration (MIC) (against Escherichia coli; in the data set with Pseudomonas aeruginosa; with Staphylococcus aureus; in [3]) was over 100 µM in each case. Besides, the CC50 at 24 h in [1] and in [2] was over 100 µM throughout. For the same compound, the selectivity ratio in [4], in data set [5], in data set [6], in data set [7], in data set [8] and in [9] was 1 throughout. Besides, the selectivity ratio in data set [10] and in [11] was 1 each time.

Turning to `CCCCCNCC(=O)N(CC(=O)N(CC(=O)N(CCCCN)CC(=O)N(CC(=O)N(CC(=O)N(CCCCN)CC(=O)N(CC(=O)N(CC(=O)N(CCCCN)CC(=O)N(CC(=O)N(CC(N)=O)[C@@H](C)c1ccccc1)[C@@H](C)c1ccccc1)C(C)c1ccccc1)[C@@H](C)c1ccccc1)[C@@H](C)c1ccccc1)[C@@H](C)c1ccccc1)C(C)c1ccccc1)[C@@H](C)c1ccccc1` (single isomer, unassigned), the minimal inhibitory concentration (MIC) against Escherichia coli was determined as 50 µM (≈ 90.9 µg/mL); in the data set on Staphylococcus aureus, 2 µM (≈ 3.64 µg/mL). The CC50 at 24 h worked out at 12 µM in [1] and 15 µM in data set [2]. Moreover, the selectivity ratio in data set [6] was found to be 6; in data set [7], 6; in [10], 8; in data set [11], 8.

Consider `C[C@@H](c1ccccc1)N(CC(N)=O)C(=O)CN(C(=O)CN(CCCCN)C(=O)CN(C(=O)CN(C(=O)CNCCCCN)[C@@H](C)c1ccccc1)[C@@H](C)c1ccccc1)[C@@H](C)c1ccccc1` (H-[Nlys][Nspe][Nspe][Nlys][Nspe][Nspe]-NH2), for which the minimum inhibitory concentration (MIC) in the data set on Escherichia coli, in the data set on Pseudomonas aeruginosa and in the data set on Staphylococcus aureus was over 100 µM throughout. Besides, the CC50 at 24 h in [1] and in [2] was over 100 µM each time. In addition, the selectivity ratio in [4] was found to be 1; in data set [5] it was 1; in data set [6] it was 1; in data set [7] it was 4; in data set [8], 1; in data set [9], 1. The results for the selectivity ratio in data set [10] and in data set [11] were 1 and 4, respectively.

As for `NCCCCNCC(=O)N(CC(=O)N(CC(=O)N(CCCCN)CC(=O)N(CC(=O)N(CC(N)=O)Cc1ccccc1)Cc1ccccc1)Cc1ccccc1)Cc1ccccc1` (H-[Nlys][Nphe][Nphe][Nlys][Nphe][Nphe]-NH2), the minimal inhibitory concentration (MIC) (with Escherichia coli; in the data set with Pseudomonas aeruginosa; against Staphylococcus aureus; in data set [3]) was over 100 µM each time. Moreover, the CC50 at 24 h in data set [1] and in data set [2] was over 100 µM each time. For the same compound, the selectivity ratio in data set [4], in data set [5], in data set [6], in data set [7], in [8] and in data set [9] was 1 throughout. The selectivity ratio in [10] and in [11] was 1 each time.

Consider `CCCCCN(CC(=O)N(CC(=O)N(CC(=O)N(CCCCN)CC(=O)N(CC(=O)N(CC(N)=O)[C@@H](C)c1ccccc1)[C@@H](C)c1ccccc1)C(C)c1ccccc1)[C@@H](C)c1ccccc1)C(=O)CN(C(=O)CN(C(=O)CN(CCCCN)C(=O)CN(C(=O)CN(C(=O)CNCCCCN)[C@@H](C)c1ccccc1)C(C)c1ccccc1)[C@@H](C)c1ccccc1)C(C)c1ccccc1` (single isomer, unassigned), for which the MIC was over 100 µM in the data set with Escherichia coli, over 100 µM in the data set with Pseudomonas aeruginosa, 6 µM (≈ 10.9 µg/mL) in the data set on Staphylococcus aureus and 2 µM (≈ 3.64 µg/mL) in data set [3]. The CC50 at 24 h came out at 20 µM in data set [1] and 22 µM in data set [2]. Also, the selectivity ratio in [6] amounted to 3; in [7] it was 10; in [10], 4; in [11], 11.

Turning to `NCCNCC(=O)N(CC(=O)N(CC(=O)N(CCN)CC(=O)N(CC(=O)N(CC(=O)N(CCN)CC(=O)N(CC(=O)N(CC(N)=O)Cc1ccccc1)Cc1ccccc1)Cc1ccccc1)Cc1ccccc1)Cc1ccccc1)Cc1ccccc1` (H-[Gly(N-2-aminoethyl)][Nphe][Nphe][Gly(N-2-aminoethyl)][Nphe][Nphe][Gly(N-2-aminoethyl)][Nphe][Nphe]-NH2), the MIC (against Escherichia coli; in the data set with Pseudomonas aeruginosa; in data set [3]) was over 100 µM each time. Also, the CC50 at 24 h in data set [1] and in data set [2] was over 100 µM in each case. Besides, the selectivity ratio is 1 in data set [4]; 1 in data set [5]; 8 in [6]; 1 in [7]; 1 in data set [8]; 1 in [9]. Also, the values for the selectivity ratio in data set [10] and in [11] were 8 and 1, respectively.

With `CC(c1ccccc1)N(CC(=O)N(CCCCN)CC(=O)N(CC(=O)N(CC(=O)N(CCCCN)CC(=O)N(CC(=O)N(CC(N)=O)[C@@H](C)c1ccccc1)[C@@H](C)c1ccccc1)Cc1ccc(F)cc1)Cc1ccc(F)cc1)C(=O)CN(C(=O)CN(CCCCN)C(=O)CN(Cc1ccc(F)cc1)C(=O)CN(Cc1ccc(F)cc1)C(=O)CNCCCCN)[C@@H](C)c1ccccc1` (single isomer, unassigned), the MIC is 6 µM (≈ 11 µg/mL) with Escherichia coli, 50 µM (≈ 91.8 µg/mL) in the data set with Pseudomonas aeruginosa, 2 µM (≈ 3.67 µg/mL) in the data set on Staphylococcus aureus and 1 µM (≈ 1.84 µg/mL) in data set [3]. For the same compound, the CC50 at 24 h in data set [1] was over 100 µM; in data set [2], 55 µM. The selectivity ratio turned out to be 13 in data set [4]; 2 in data set [5]; 50 in data set [6]; 100 in data set [7]; 9 in data set [8]; 28 in data set [10]. In data set [11], the selectivity ratio is 55.

For `CCCCCNCC(=O)N(CC(=O)N(CC(=O)N(CCCCC)CC(=O)N(CC(=O)N(CC(=O)N(CCCCN)CC(=O)N(CC(=O)N(CC(=O)N(CCCCN)CC(=O)N(CC(=O)N(CC(N)=O)[C@@H](C)c1ccccc1)[C@@H](C)c1ccccc1)C(C)c1ccccc1)[C@@H](C)c1ccccc1)C(C)c1ccccc1)[C@@H](C)c1ccccc1)C(C)c1ccccc1)[C@@H](C)c1ccccc1` (single isomer, unassigned), the MIC against Escherichia coli was over 100 µM; against Pseudomonas aeruginosa, over 100 µM; in the data set with Staphylococcus aureus it was 2 µM (≈ 3.63 µg/mL); in data set [3], 1 µM (≈ 1.82 µg/mL). Also, the CC50 at 24 h in data set [1] was 20 µM; in [2] it was 18 µM. Further, the selectivity ratio was 10 in data set [6], 20 in data set [7], 9 in [10] and 18 in data set [11].
